This is one part of a sample in which hits are shown more often than they occur.
N-glyco inh – N-linked glycosylation inhibition. D54 ERlucT glycosylation luciferase reporter, 24 h; percent of 100 nM tunicamycin response. reporter increase, % at 12.5 µM. 360,000 compounds, 0.23% hits;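 active = mean luciferase reporter signal, scaled so untreated is 0 and the glycosylation-blocking control 100, at or above a set limit in every replicate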;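 also: luciferase carries N-glycosylation sites so blocking glycosylation raises the light; 0% = median of neutral control wells and 100% = median of 100 nM tunicamycin wells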
ALR inh – blocks human ALR sulfhydryl oxidase activity. P55789. purified ALR, DTT oxidation, H2O2 HRP-luminol luminescence. inhibition, % (concentration not given with the values). 290,000 compounds, 3.8% hits. AID 485317;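 active = mean replicate inhibition above about 79%, with every replicate also reaching it, limit read from the data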
Target sequence (P55789 whole entry, looked up): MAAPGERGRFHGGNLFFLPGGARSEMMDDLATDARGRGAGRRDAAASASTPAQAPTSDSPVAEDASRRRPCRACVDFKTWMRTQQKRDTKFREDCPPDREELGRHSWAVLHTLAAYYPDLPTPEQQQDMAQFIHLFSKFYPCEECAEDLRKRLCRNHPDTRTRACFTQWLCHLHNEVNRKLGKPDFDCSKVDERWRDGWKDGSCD
T cell HTS – modulates CD8 T cell binding to vesicles; 2C CD8+ T cell-vesicle binding, flow cytometry; hits give low values; response (vesicle binding), % at 7 µM; 330,000 compounds, 0.068% hits;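 active = response, share of CD8 T cells binding vesicles, and their 90th percentile fluorescence all below set limits, cut at about 80% in these data, passing the limit was not always enough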;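 also: values below 100% mean blocked vesicle binding to the CD8+ T cells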
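Material: 2C TCR transgenic mouse naive CD8+ T cells, MACS-purified. Also added: QL9-charged Drosophila Ld/ICAM-1/B7-1 vesicles. Timing: binding 1.5 h at 37 °C. Measured by: high-throughput flow cytometry with anti-B7-1 and anti-CD8 staining. Read-out: percent CD8+ FL2 mean versus row control. Controls: Unloaded micro-vesicles (low), QL9 vesicles with 0.7% DMSO (high).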
An asterisk follows results filed as active; i = inactive; ? = inconclusive; . = no result shown.

SMILES | N-glyco inh | ALR inh | T cell HTS
Cc1ccc(NC(NC(=O)c2ccccc2[N+](=O)[O-])C(Cl)(Cl)Cl)cc1 (stereo not drawn) | -1 | 99* | 185
CC1CCCC(C)N1/N=C/c1ccc(C(=O)O)cc1 (stereo not drawn) | -1 | 4 | 56
Cc1cccc(C)c1-c1ccc(CN2C(CC(C)C)C(=O)N(Cc3cn(CCO)nn3)CCS2(=O)=O)cc1 (stereo not drawn) | 2 | . | .
CCOc1ccc(NC(=O)CN(C)C(=O)c2cn3ccccc3n2)cc1OCC | 2 | -3 | 250
Cc1cc(C(=O)N2CCN(S(=O)(=O)c3ccc(F)c(Cl)c3)CC2)c(C)o1 | 3 | 1 | 290
CCOC(=O)Cc1cc(=O)n2[nH]cc(-c3ccc(Cl)cc3)c2n1 | 1 | 99* | 118
Cc1cc(NC(=O)c2sc(Nc3ccc(F)cc3)nc2N)no1 | -1 | 97* | 319
CCN(CC)S(=O)(=O)c1ccc2c(c1)c(=O)c(C(=O)NCCc1ccccc1)cn2C | -2 | -3 | 100
Cc1ccc(-c2nc3cnccn3c2Nc2c(C)cccc2C)o1 | 0 | 98* | 505
O=C(c1ccc2c(c1)OCO2)N1CCN=C1SCc1ccccc1 | -2 | 93* | 709
CC1(C)CC(NC(=O)C23CCC(C)(C2Br)C3(C)C)CC(C)(C)N1 (stereo not drawn) | 0 | . | 396
CN(CC(=O)Nc1ccccc1C(F)(F)F)C(=O)CSc1nnc(-c2ccncc2)n1C | 4 | 48 | 347
Cc1ccc(Cc2c(-c3ccc(F)cc3)nc3cc(C)ccn23)cc1 | -5 | . | .
Cc1c(Cl)c([N+](=O)[O-])nn1CCCC(=O)N1CCN(c2ccccc2)CC1 | -1 | ? | 333
CN1C(=O)N(CC(=O)Nc2nccs2)C(=O)C12CCCCC2 | 1 | 2 | 499
Cc1nnc(Nc2ccc3c(c2)OCO3)c2ccccc12 | 1 | 88* | 261
O=c1c2cc(N3CCOCC3)ccc2[nH]c(=S)n1CCCN1CCCC1 | -5 | -19 | 717
O=C(c1ccc(-c2ccccc2)cc1)C1CCCN(Cc2ccncc2)C1 (stereo not drawn) | -6 | 8 | 160
CCCCNC(=O)C1(C)CCN1C(=O)c1cccnc1Oc1ccccc1 (stereo not drawn) | 2 | . | .
CCn1c(SCC(=O)Nc2ccc(OC)c(OC)c2)nc2c(c1=O)SCC2 | 2 | 99* | 635
CCc1ccc(-c2nc(CS(=O)CC(=O)NCCCN3CCC(C)CC3)c(C)o2)cc1 (stereo not drawn) | -1 | 98* | 400
O=c1c(-c2ccco2)[n+]([O-])c2ccccc2n1OCc1ccccc1F | -1 | 97* | 171
O=C1CSC(c2ccccn2)N1c1ccccc1 (stereo not drawn) | 2 | 99* | .
CC(=O)Nc1ccc(NC(=S)NC(=O)C2CCCC2)cc1 | -1 | -5 | 225
CCc1nc(SCC(=O)NCCc2ccccc2)c2c(=O)n(C)c(=O)n(C)c2n1 | -3 | . | 585
SMILES | N-glyco inh | ALR inh | T cell HTS
CCCOc1ccc(C(F)(F)F)cc1NS(=O)(=O)c1ccc(Cl)nc1 | 0 | . | .
Cc1ccc(O)c(-c2cc(C(F)(F)C(F)F)[nH]n2)c1 | -1 | 98* | 196
COc1ccc(-c2nc(CS(=O)(=O)CC(=O)NCc3ccccc3OC)c(C)o2)cc1 | 0 | 99* | 434
COc1cc(-c2cc(NC=O)c3ncc(-c4cccc(C(=O)N(C)C)c4)n3c2)cc(OC)c1OC | 4 | . | .
COc1ccc(NC(=O)CSc2nnc(-c3cc(C)[nH]n3)n2N)cc1 | 2 | -5 | 226
CCc1nnc(NC(=O)CSc2ncnc3c2oc2ccccc23)s1 | -2 | 14 | 554
Cc1cccc(NC(=O)N2CCN(Cc3ccc4c(c3)OCO4)CC2)c1C | 1 | -8 | 184
COc1cc(/C=C/C(=O)OCC(=O)Nc2c(C)n(C)n(-c3ccccc3)c2=O)cc(OC)c1OC | 1 | . | 502
O=C(NC(=S)N1CCOCC1)c1cn(-c2ccccc2)nc1-c1ccc(F)cc1 | 3 | . | 692
Cc1ccc(C(=O)CSC2=C(C#N)C(c3ccco3)CC(=O)N2)c(C)c1 (stereo not drawn) | 0 | 92* | 410
COc1cccc(CN(C)C(=O)c2ccc(Cl)c(S(=O)(=O)N3CCCCCC3)c2)c1OC | -5 | . | .
O=C(Oc1ccc(-c2nnco2)cc1)N1CCCCC1 | 0 | 1 | 76*
Cc1ccccc1-c1nc(CS(=O)CC(=O)NCc2ccc3c(c2)OCO3)c(C)o1 (stereo not drawn) | 2 | 98* | 105
O=C(c1cc(C2CC2)on1)N1CCCC(N2CCN(c3ccc(F)cc3)CC2)C1 (stereo not drawn) | 0 | 43 | 326
CCn1c2ccccc2c2cc(NC(=O)CSc3nnc(-c4ccc(OC)c(OC)c4)n3N)ccc21 | 7 | 98* | 331
CN(CC(=O)Nc1cccc(F)c1)C(=O)CCc1nc2cc(S(=O)(=O)N3CCOCC3)ccc2n1C | -1 | 0 | 224
Cc1cc(NC(=O)c2c(-c3c(Cl)cccc3Cl)noc2C)n(C)n1 | 1 | 7 | 756
Cc1ncc(CO)c(CO)c1O | 2 | 0 | 671
O=C(COc1ccccc1F)NCC(c1ccco1)N1CCCC1 (stereo not drawn) | 1 | -4 | 50*
CN(C)c1ccc(C2OC(=O)C3(CCCC3)C(=O)C2(C)C)cc1 (stereo not drawn) | 1 | 94* | 450
CCOC(=O)C1(C(=O)OCC)C(C)CC(=O)N1c1ccccc1OC (stereo not drawn) | 4 | . | .
CC[n+]1c(-c2ccccc2)csc1Nc1c(C)n(C)n(-c2ccccc2)c1=O | -2 | 99* | 162
O=C1C(CSCc2ccccc2)NC(=S)N1c1ccccc1 (stereo not drawn) | 7 | -96 | i
COc1ccc(C(CNC(=O)Cc2cccs2)N(C)C)cc1 (stereo not drawn) | 0 | 1 | 153
O=C(CCOc1ccccc1)Nc1cccc([N+](=O)[O-])c1 | -1 | 3 | 159
SMILES | N-glyco inh | ALR inh | T cell HTS
COc1ccc(N2C(=O)CC(Sc3n[nH]c(-c4ccccc4)n3)C2=O)cc1 (stereo not drawn) | 0 | 99* | 165
Cc1ccccc1CN(C)CCS(=O)(=O)c1cc(Cl)ccc1Cl | 4 | -1 | 226
Nc1ccc2oc(-c3ccccn3)nc2c1 | 1 | ? | 167
CN(C)S(=O)(=O)Nc1cc(F)cc(F)c1 | 1 | -8 | 298
CCCC(=O)N1CCC1(C)C(=O)NS(=O)(=O)c1ccccc1Cl (stereo not drawn) | 2 | . | .
Nc1nnc(SCC(=O)N2CCN(c3cccc(Cl)c3)CC2)n1-c1ccccc1 | 0 | 6 | 214
COc1ccc2ccccc2c1/C=N/NC(=O)c1cccc([N+](=O)[O-])c1 | 7 | -10 | 496
CCOC(=O)Cc1csc(NC(=O)CN2CCCCC2)n1 | -1 | -2 | 162
O=C1COc2ccc(C(=O)COC(=O)c3ccco3)cc2N1 | 0 | -7 | 530
Cc1ncc(CO)n1Cc1ccc(Cl)cc1 | -1 | . | .
CCN1C(=O)c2ccc(C(=O)Nc3ccc(O)cc3C)cc2C1=O | 1 | 99* | 175
Cc1cccc(C2NC(=O)c3c(sc(C)c3C)N2)c1O (stereo not drawn) | 0 | . | 450
Cc1ccccc1NC(=O)c1cccnc1 | -2 | 0 | 215
Clc1cc(NCc2cccs2)ccc1N1CCOCC1 | -1 | 97* | 441
